The source of these data is ChEMBL document CHEMBL3227917, “Structure-activity relationships of dimeric Catharanthus alkaloids. 2. Experimental antitumor activities of N-substituted deacetylvinblastine amide (vindesine) sulfates” (J Med Chem, 1979).

SMILES strings stand for the structures.

Data set [1] in a line: Antitumor activity against mouse Ridgway osteogenic sarcoma allografted in AKR mouse assessed as tumor growth inhibition at 0.10 mg/kg, ip administered daily for 8 to 10 days compound treatment commenced 8 days after tumor implantation. It is filed as functional. Particulars: route intraperitoneal, read-out: TGI.
Data set [2] can be described thus: Antitumor activity against mouse Ridgway osteogenic sarcoma allografted in AKR mouse assessed as tumor growth inhibition at 0.40 mg/kg, ip administered daily for 8 to 10 days compound treatment commenced 8 days after tumor implantation. It is filed as functional. Particulars: route intraperitoneal, read-out: TGI.
A short description of data set [3]: Antitumor activity against mouse Gardner lymphosarcoma allografted in C3H mouse assessed as tumor growth inhibition at 0.20 mg/kg, ip administered daily for 8 to 10 days. It is filed as functional. To be noted: route intraperitoneal, read-out: TGI. In a few lines:
(§1)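 Gardner lymphosarcoma in C3H mice; sulfate salts unless noted, given ip daily for 8–10 days, treatment starting 8 days after tumor implantation. Tumor growth inhibition scored as –, 0–25%; +, 26–50%; ++, 51–75%; +++, 76–100%; T, lethal to ≥5 of 10 animals per group. Average of one or more tests.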

Data set [4] is described as follows: Antitumor activity against mouse Ridgway osteogenic sarcoma allografted in AKR mouse assessed as tumor growth inhibition at 0.20 mg/kg, ip administered daily for 8 to 10 days compound treatment commenced 8 days after tumor implantation. It is filed as functional. To be noted: route intraperitoneal, read-out: TGI.
The nature of data set [5]: Antitumor activity against mouse Gardner lymphosarcoma allografted in C3H mouse assessed as tumor growth inhibition at 0.30 mg/kg, ip administered daily for 8 to 10 days. It is filed as functional. Particulars: route intraperitoneal, read-out: TGI. In a few lines:
as §1

Data set [6] can be described thus: Antitumor activity against mouse Gardner lymphosarcoma allografted in C3H mouse assessed as tumor growth inhibition at 0.40 mg/kg, ip administered daily for 8 to 10 days. The class given is functional. To be noted: route intraperitoneal, read-out: TGI. In a few lines: as §1
Data set [7] is described as follows: Antitumor activity against mouse Gardner lymphosarcoma allografted in C3H mouse assessed as tumor growth inhibition at 0.10 mg/kg, ip administered daily for 8 to 10 days. It is filed as functional. Particulars: route intraperitoneal, read-out: TGI. In a few lines:
as §1

Data set [8] can be described thus: Antitumor activity against mouse Ridgway osteogenic sarcoma allografted in AKR mouse assessed as tumor growth inhibition at 0.30 mg/kg, ip administered daily for 8 to 10 days compound treatment commenced 8 days after tumor implantation. It is filed as functional. To be noted: route intraperitoneal, read-out: TGI.
Data set [9] relates to Mus musculus. Description: Toxicity in C3H mouse allografted with mouse Gardner lymphosarcoma assessed as lethality at 0.30 mg/kg, ip administered daily for 8 to 10 days. It is filed as organism-based. Also on record: dose 0.3 mg/kg, route intraperitoneal. Particulars: in vivo, 0.3 mg/kg. In a few lines: (§2)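 Tumor-bearing mice given sulfate salts ip daily for 8–10 days; values are the average of one or more tests. Toxic means lethal to ≥5 of 10 animals per group.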

Data set [10] relates to B16. Nature of the data set: Antitumor activity against mouse B16 cells allografted in C57BL/6 mouse assessed as prolongation of host survival at 0.90 mg/kg, ip administered on days 1,5 and 9. It is filed as functional. To be noted: route intraperitoneal. In a few lines: (§3)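 B16 melanoma cells (10⁶ inoculum) implanted ip in C57BL/6 mice; groups of 10. Sulfate salts unless noted, given ip on days 1, 5 and 9. Single test. Survival prolongation is expressed as percent versus controls, with survivors counted on day 60. Toxic means deaths of ≥5 of 10 animals before the first control death.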

Data set [11] relates to Mus musculus. Description: Toxicity in C57BL/6 mouse allografted with mouse B16 cells assessed as animal death at 1.20 mg/kg, ip administered on days 1,5 and 9. Further details: dose 1.2 mg/kg, route intraperitoneal. It is filed as organism-based. To be noted: in vivo, 1.2 mg/kg. In a few lines:
as §3

Data set [12] has as its system Mus musculus. Description: Toxicity in C3H mouse allografted with mouse Gardner lymphosarcoma assessed as lethality at 0.40 mg/kg, ip administered daily for 8 to 10 days. The class given is organism-based. To be noted: in vivo, 0.4 mg/kg. Further details: dose 0.4 mg/kg, route intraperitoneal. In a few lines:
as §2

Data set [13] deals with B16. Nature of the data set: Antitumor activity against mouse B16 cells allografted in C57BL/6 mouse assessed as prolongation of host survival at 0.60 mg/kg, ip administered on days 1,5 and 9. It is filed as functional. Particulars: route intraperitoneal. In a few lines:
as §3

The subject of data set [14] is CHO. Description: Mitotic arrest in CHO cells assessed as increase in cell accumulation at 0.02 ug/ml. The class given is functional, Cricetulus griseus. In a few lines: (§4)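 Chinese hamster ovary cells in tissue culture, scored for mitotic arrest as increase in cells in mitotic arrest over control: +++, 40–50%; ++, 15–40%; +, 10–15%; ±, 7–10%; –, 3–7%. Cytotoxicity noted separately.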

For data set [15], the system named is P388/VCR. Description: Antitumor activity against mouse P388/VCR cells allografted in B6D2F1 mouse assessed as increase in host lifespan at 0.60 mg/kg, ip administered on days 1, 5 and 9. It is filed as functional. To be noted: dose 0.6 mg/kg; route intraperitoneal. In a few lines: (§5)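 P388/VCR leukemia in groups of 10 B6D2F1 mice, run at Lilly using the cell strain received from NCI. Sulfate salts given ip on days 1, 5 and 9. Read-out is percent increase in lifespan.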

For data set [16], the system named is P388/VCR. Nature of the data set: Antitumor activity against mouse P388/VCR cells allografted in B6D2F1 mouse assessed as increase in host lifespan at 1.20 mg/kg, ip administered on days 1, 5 and 9. The class given is functional. Particulars: dose 1.2 mg/kg; route intraperitoneal. In a few lines: as §5
Data set [17] relates to CHO. Nature of the data set: Mitotic arrest in CHO cells assessed as increase in cell accumulation at 0.2 ug/ml. The class given is functional, Cricetulus griseus. In a few lines:
as §4

The subject of data set [18] is P388/VCR. Nature of the data set: Antitumor activity against mouse P388/VCR cells allografted in B6D2F1 mouse assessed as increase in host lifespan at 0.90 mg/kg, ip administered on days 1, 5 and 9. It is filed as functional. To be noted: dose 0.9 mg/kg; route intraperitoneal. In a few lines: as §5
For data set [19], the system named is CHO. Description: Mitotic arrest in CHO cells assessed as increase in cell accumulation at 0.002 ug/ml. The class given is functional, Cricetulus griseus. In a few lines: as §4
For data set [20], the system named is Mus musculus. Description: Toxicity in C3H mouse allografted with mouse Gardner lymphosarcoma assessed as lethality at 0.20 mg/kg, ip administered daily for 8 to 10 days. The class given is organism-based. Also on record: dose 0.2 mg/kg, route intraperitoneal. To be noted: in vivo, 0.2 mg/kg. In a few lines:
as §2

The nature of data set [21]: Antitumor activity against mouse Gardner lymphosarcoma allografted in C3H mouse assessed as tumor growth inhibition at 0.05 mg/kg, ip administered daily for 8 to 10 days. The class given is functional. Particulars: route intraperitoneal, read-out: TGI. In a few lines: as §1
Data set [22] deals with Mus musculus. Description: Toxicity in AKR mouse allografted with mouse Ridgway osteogenic sarcoma assessed as lethality at 0.20 mg/kg, ip administered daily for 8 to 10 days compound treatment commenced 8 days after tumor implantation. The class given is organism-based. Further details: dose 0.2 mg/kg, route intraperitoneal. Particulars: in vivo, 0.2 mg/kg. In a few lines: as §2

Data set [23] has as its system Mus musculus. Nature of the data set: Toxicity in AKR mouse allografted with mouse Ridgway osteogenic sarcoma assessed as lethality at 0.40 mg/kg, ip administered daily for 8 to 10 days compound treatment commenced 8 days after tumor implantation. The class given is organism-based. Further details: dose 0.4 mg/kg, route intraperitoneal. To be noted: in vivo, 0.4 mg/kg. In a few lines:
as §2

Turning to `CC[C@]1(O)C[C@H]2CN(CCc3c([nH]c4ccccc34)[C@@](C(=O)OC)(c3cc4c(cc3OC)N(C)[C@H]3[C@@](O)(C(=O)NCc5ccccc5)[C@H](O)[C@]5(CC)C=CCN6CC[C@]43[C@@H]65)C2)C1`, the inhibition in vivo at 0.1 mg/kg in data set [1] was 0%. For the same molecule, the results for the inhibition in vivo at 0.4 mg/kg in data set [2] and in data set [6] were 76% and 0%, respectively. For the same molecule, the inhibition in vivo at 0.2 mg/kg in data set [3] turned out to be 26%; in data set [4] it was 0%. Besides, the inhibition in vivo at 0.3 mg/kg in data set [5] is 0%.

Turning to `CC[C@]1(O)C[C@H]2CN(CCc3c([nH]c4ccccc34)[C@@](C(=O)OC)(c3cc4c(cc3OC)N(C)[C@H]3[C@@](O)(C(=O)NCC#N)[C@H](O)[C@]5(CC)C=CCN6CC[C@]43[C@@H]65)C2)C1.O=S(=O)(O)O`, the inhibition in vivo at 0.1 mg/kg in [7] and in data set [1] was 0% throughout. Further, the inhibition in vivo at 0.3 mg/kg in data set [8] was 26%. Also, the inhibition in vivo at 0.2 mg/kg in [3] came to 76%. Moreover, in the data set on Mus musculus [9], the Activity result is reported as “Toxic”.

In the case of `CC[C@]1(O)C[C@H]2CN(CCc3c([nH]c4ccccc34)[C@@](C(=O)OC)(c3cc4c(cc3OC)N(C)[C@H]3[C@@](O)(C(=O)NCCCSC)[C@H](O)[C@]5(CC)C=CCN6CC[C@]43[C@@H]65)C2)C1.O=S(=O)(O)O`, the inhibition in vivo at 0.1 mg/kg in data set [7] was 0%. Moreover, the inhibition in vivo at 0.2 mg/kg in [3] was 0%. Also, the survival at 0.9 mg/kg with B16 [10] was found to be 141%. Moreover, the Activity entry in the data set with Mus musculus [11] and with Mus musculus [12] was “Toxic” throughout. Further, the survival at 0.6 mg/kg in the data set with B16 [13] was determined as 101%.

On to `CC[C@]1(O)C[C@H]2CN(CCc3c([nH]c4ccccc34)[C@@](C(=O)OC)(c3cc4c(cc3OC)N(C)[C@H]3[C@@](O)(C(=O)NCCSC)[C@H](O)[C@]5(CC)C=CCN6CC[C@]43[C@@H]65)C2)C1.O=S(=O)(O)O`, for which the inhibition in vivo at 0.1 mg/kg in [7] was 0%. Also, the inhibition in vivo at 0.2 mg/kg in [3] stood at 0%. For the same molecule, the Activity in the data set on CHO [14] is 15%; with P388/VCR [15] it was 20%; in the data set on P388/VCR [16], 6%; with CHO [17], 15%; with Mus musculus [11] it was “Toxic”; in the data set on Mus musculus [12] it was “Toxic”. In addition, the figures for the Activity in the data set with P388/VCR [18] and in the data set with CHO [19] were 42% and 3%, respectively. In addition, in the data set with B16 [10], the survival at 0.9 mg/kg was 58%. Moreover, the survival at 0.6 mg/kg in the data set with B16 [13] amounted to 163%.

Turning to `C=CC(=O)OCCNC(=O)[C@@]1(O)[C@H](O)[C@]2(CC)C=CCN3CC[C@@]4(c5cc([C@@]6(C(=O)OC)C[C@@H]7CN(CCc8c6[nH]c6ccccc86)C[C@](O)(CC)C7)c(OC)cc5N(C)[C@@H]14)[C@@H]32`, in data set [7], the inhibition in vivo at 0.1 mg/kg amounted to 76%. In addition, the Activity result in the data set on Mus musculus [20] and in the data set with Mus musculus [12] was “Toxic” throughout. Also, the inhibition in vivo at 0.05 mg/kg in [21] was 51%.

For `CC[C@]1(O)C[C@H]2CN(CCc3c([nH]c4ccccc34)[C@@](C(=O)OC)(c3cc4c(cc3OC)N(C)[C@H]3[C@@](O)(C(=O)N(C)C)[C@H](O)[C@]5(CC)C=CCN6CC[C@]43[C@@H]65)C2)C1.O=S(=O)(O)O`, in data set [1], the inhibition in vivo at 0.1 mg/kg was 0%. The inhibition in vivo at 0.2 mg/kg in [3] amounted to 26%. The Activity result in the data set with Mus musculus [22], in the data set with Mus musculus [9], in the data set on Mus musculus [23] and in the data set on Mus musculus [12] was “Toxic” in each case.
